Test results as given in ChEMBL document CHEMBL4196195, “( R)- N-(1-Methyl-2-hydroxyethyl)-13-( S)-methyl-arachidonamide (AMG315): A Novel Chiral Potent Endocannabinoid Ligand with Stability to Metabolizing Enzymes” (J Med Chem, 2018).

Assays:
Format in all cases: ADME
[1] = target: T1, FAAH (fatty-acid amide hydrolase 1) (Homo sapiens, UniProt O00519); assay: Stability assessed as human FAAH-mediated compound hydrolysis by LC-MS/MS analysis; settings: human FAAH (fatty-acid amide hydrolase 1), read-out: Stability
T1 sequence (O00519 whole entry): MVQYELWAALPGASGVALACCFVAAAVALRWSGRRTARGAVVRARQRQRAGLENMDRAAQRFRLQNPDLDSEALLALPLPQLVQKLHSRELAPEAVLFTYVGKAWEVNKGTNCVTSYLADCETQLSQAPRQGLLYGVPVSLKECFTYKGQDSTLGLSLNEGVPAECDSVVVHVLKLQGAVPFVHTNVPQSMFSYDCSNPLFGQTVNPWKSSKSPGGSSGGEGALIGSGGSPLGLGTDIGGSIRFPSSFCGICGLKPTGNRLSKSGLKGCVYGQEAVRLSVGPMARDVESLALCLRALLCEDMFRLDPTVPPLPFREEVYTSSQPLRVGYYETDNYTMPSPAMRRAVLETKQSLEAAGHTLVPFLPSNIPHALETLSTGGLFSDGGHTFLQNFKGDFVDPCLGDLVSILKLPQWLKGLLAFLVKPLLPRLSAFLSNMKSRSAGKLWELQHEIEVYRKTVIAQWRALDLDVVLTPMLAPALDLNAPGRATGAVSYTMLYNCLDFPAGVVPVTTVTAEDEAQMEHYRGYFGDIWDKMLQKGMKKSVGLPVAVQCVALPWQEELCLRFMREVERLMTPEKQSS
In short: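 Expressed, partially purified rat or human FAAH incubated with compound, or AEA as reference substrate, for 30 min. Aliquots at time points quenched in acetonitrile to precipitate protein. Remaining compound measured by LC-MS/MS on a cyano column with 10 mM ammonium acetate pH 7.3/methanol at 0.5 mL/min.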

[2] = target: T2, MGL (monoglyceride lipase) (Homo sapiens, UniProt Q99685); assay: Stability assessed as human MGL-mediated compound hydrolysis by HPLC analysis; settings: read-out: Stability
T2 sequence (Q99685 whole entry): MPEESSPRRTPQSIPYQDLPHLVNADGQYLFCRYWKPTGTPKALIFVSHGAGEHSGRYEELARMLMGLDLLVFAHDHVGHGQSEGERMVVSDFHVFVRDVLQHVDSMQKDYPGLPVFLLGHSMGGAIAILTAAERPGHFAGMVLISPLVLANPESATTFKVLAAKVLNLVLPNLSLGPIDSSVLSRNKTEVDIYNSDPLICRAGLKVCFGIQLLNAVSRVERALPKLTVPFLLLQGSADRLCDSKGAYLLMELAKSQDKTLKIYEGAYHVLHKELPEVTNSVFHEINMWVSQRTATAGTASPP
In short: (§1)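 Human MGL or ABHD6 expressed in E. coli BL21(DE3); cell lysate in 150 mM NaCl, 50 mM Tris, 1% Triton X-100, pH 8.0. Lysate (0.5 µg total protein) incubated at 37 °C with compound or 2-AG reference for 30 min. Samples at 0–30 min quenched in acetonitrile. Analysed by C18 reversed-phase HPLC with UV at 204 nm against external standards.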

[3] = target: T3, ABHD6 (monoacylglycerol lipase ABHD6) (Homo sapiens, UniProt Q9BV23); assay: Stability assessed as human ABHD6-mediated compound hydrolysis by HPLC analysis; settings: read-out: Stability; in short: as §1
T3 sequence (Q9BV23 whole entry): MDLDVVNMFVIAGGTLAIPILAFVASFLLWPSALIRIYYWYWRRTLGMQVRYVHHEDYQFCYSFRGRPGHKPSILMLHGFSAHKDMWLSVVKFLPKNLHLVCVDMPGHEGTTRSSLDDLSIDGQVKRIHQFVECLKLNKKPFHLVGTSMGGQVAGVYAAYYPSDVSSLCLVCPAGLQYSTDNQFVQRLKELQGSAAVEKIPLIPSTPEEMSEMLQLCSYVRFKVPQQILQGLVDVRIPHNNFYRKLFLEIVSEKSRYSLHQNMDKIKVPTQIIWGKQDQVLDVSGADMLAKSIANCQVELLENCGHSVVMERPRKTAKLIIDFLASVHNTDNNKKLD

Measured: half-life

CCCCC/C=C\[C@H](C)/C=C\C/C=C\C/C=C\CCCC(=O)N[C@H](C)CO
30 min: all assays above
